Data on five compounds can be found in paper PMC7359933 (Clinical and Translational Science, 2020).

Data set [1] relates to healthy volunteers. As to the kind of experiment: Thorough QT/QTc study part 2: Holter ECG, Fridericia-corrected QT interval. Format: in vivo, human. To be noted: for Mean difference vs. placebo (90% CI), msec ddQTcF: MOX 400 mg (C–D); for Mean change from baseline, msec ddQTcF: MOX 400 mg single dose (C). In short, it runs like this: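 Healthy subjects, randomized four-period crossover with 10-day washouts, fed: oral fostemsavir 1,200 mg q.d. or 2,400 mg b.i.d. for 7 days, placebo b.i.d., or single moxifloxacin 400 mg on day 7. Triplicate ECGs from 24-h Holter, read centrally. Baseline is the mean of day-1 predose readings; readings 0.5–22.25 h post-dose on day 7. Linear mixed model gives 90% CI; bound 10 msec; assay sensitivity >5 msec at 2–4 h.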

The conditions of data set [2]: cited from earlier work.
The conditions of data set [3]: ritonavir 100 mg (q.d. or b.i.d.) ref 18, 21; cited from earlier work.
For data set [4] the following is noted: cited from earlier work. This is another data set of the same source.
For data set [5] the following is noted: heavily treatment‐experienced HIV‐1 infected patients, fostemsavir 600 mg b.i.d., BRIGHTE (NCT02362503) ref 22; cited from earlier work.
The subject of another data set is dog. Particulars: nonclinical assessment of fostemsavir or TMR ref unpublished data; cited from earlier work.
Data set [6] has as its system healthy volunteers. Set-up: species or system human. Particulars: final linear concentration‐ddQTcF model.
The conditions of data set [7]: cited from earlier work. The source holds these as a separate data set.
For data set [8] the following is noted: cited from earlier work. The source holds these as a separate data set.
The subject of the next data set is QTc interval. To be noted: cited from earlier work.

Read-outs that look alike come from different tables or passages of the source. Marks after values point to notes of the source that are not given here. Where only a bound is given, the exact number is not on record here.

Take `COc1c(N2C[C@@H]3CCCN[C@@H]3C2)c(F)cc2c(=O)c(C(=O)O)cn(C3CC3)c12` [MOX, moxifloxacin, reference compound]: the “Mean difference vs. placebo (90% CI), msec ddQTcF” value in the data set with healthy volunteers [1] (day 7, 0.5 hour) is reported as 0.42 (–1.73, 2.58) msec; with healthy volunteers [1] (day 7, 1 hour) it was 2.95 (0.80, 5.10) msec; in the data set with healthy volunteers [1] (day 7, 2 hour), 8.69 (6.57, 10.82)^a msec; in the data set on healthy volunteers [1] (day 7, 3 hour), 10.43 (8.32, 12.54)^b msec; in the data set with healthy volunteers [1] (day 7, 4 hour), 10.33 (8.22, 12.44)^c msec; in the data set on healthy volunteers [1] (day 7, 5 hour), 8.83 (6.72, 10.94) msec. In addition, the “Mean difference vs. placebo (90% CI), msec ddQTcF” value with healthy volunteers [1] (day 7, 6 hour) is listed as 7.98 (5.87, 10.09) msec; in the data set on healthy volunteers [1] (day 7, 8 hour) it was 8.05 (5.94, 10.17) msec; in the data set on healthy volunteers [1] (day 7, 10 hour) it was 8.96 (6.85, 11.07) msec; with healthy volunteers [1] (day 7, 11.5 hour), 8.75 (6.64, 10.86) msec; in the data set on healthy volunteers [1] (day 7, 14 hour), 7.55 (5.44, 9.66) msec; with healthy volunteers [1] (day 7, 15 hour), 5.64 (3.52, 7.75) msec. Also, the “Mean difference vs. placebo (90% CI), msec ddQTcF” value is given as 6.92 (4.81, 9.03) msec in the data set with healthy volunteers [1] (day 7, 16 hour) and 6.19 (4.08, 8.30) msec in the data set on healthy volunteers [1] (day 7, 22.25 hour). Moreover, the “Mean change from baseline, msec ddQTcF” value is “–7.12 msec” in the data set with healthy volunteers [1] (day 7, 0.5 hour); “–4.82 msec” with healthy volunteers [1] (day 7, 1 hour); “–1.93 msec” in the data set with healthy volunteers [1] (day 7, 2 hour); 0.40 ms in the data set with healthy volunteers [1] (day 7, 3 hour); 3.30 ms in the data set with healthy volunteers [1] (day 7, 4 hour); 4.16 ms in the data set with healthy volunteers [1] (day 7, 5 hour). In addition, the “Mean change from baseline, msec ddQTcF” value with healthy volunteers [1] (day 7, 6 hour) was “–0.81 msec”; in the data set on healthy volunteers [1] (day 7, 8 hour), “–0.74 msec”; with healthy volunteers [1] (day 7, 10 hour) it was 5.78 ms; in the data set on healthy volunteers [1] (day 7, 11.5 hour), 1.83 ms; with healthy volunteers [1] (day 7, 14 hour), 0.60 ms; in the data set on healthy volunteers [1] (day 7, 15 hour), 1.49 ms. Moreover, the “Mean change from baseline, msec ddQTcF” value with healthy volunteers [1] (day 7, 16 hour) worked out at 5.41 ms; in the data set with healthy volunteers [1] (day 7, 22.25 hour), 2.73 ms. Further, the “lower bound of multiplicity‐adjusted 90% CI of ddQTcF (assay sensitivity)” value in the data set on healthy volunteers [1] (moxifloxacin 400 mg, at 2, 3, and 4 hours) is “above 5 msec”.

`CC(C)c1nc(CN(C)C(=O)N[C@@H](CCN2CCOCC2)C(=O)N[C@H](CC[C@H](Cc2ccccc2)NC(=O)OCc2cncs2)Cc2ccccc2)cs1` [cobicistat]: the “increase in Cmax compared to without concomitant cobicistat” value in [2] (coadministration with cobicistat ref 21, 22) is given as 1.71 fold. Besides, in [2] (cobicistat 150 mg q.d. ref 18, 21), the “increase in TMR plasma Cmax” value is given as 71%.

Regarding `CC(C)c1nc(CN(C)C(=O)N[C@H](C(=O)N[C@@H](Cc2ccccc2)C[C@H](O)[C@H](Cc2ccccc2)NC(=O)OCc2cncs2)C(C)C)cs1` [ritonavir], in [3], the “increase in TMR plasma Cmax” value was 45–53%.

For the compound `COc1cnc(-n2cnc(C)n2)c2[nH]cc(C(=O)C(=O)N3CCN(C(=O)c4ccccc4)CC3)c12` [TMR, temsavir], in data set [4], the “effect of renal impairment on Cmax” value was “no effect”. Further, the “relationship of ddQTcF with plasma TMR concentration” value in the data set with healthy volunteers [1] (graphical assessment, part 2 data) is “positive linear relationship”. Moreover, the “geometric mean TMR peak plasma concentration (Cmax)” value in data set [5] is 1,770 ng/mL. Also, in the data set with dog, the “maximum observed TMR concentrations indicating cardiovascular liability” value is reported as ≥ 3,600 ng/mL. In the data set with healthy volunteers [6], the “Intercept θ1, bootstrap parameter estimate for n = 1,000 (90% CI)” value is listed as “–0.727 (–2.500, 1.072) msec”; the “Intercept θ1, population mean estimate (% RSE)” value is “–0.783 (139) msec”; the “Slope θ2, bootstrap parameter estimate for n = 1,000 (90% CI)” value is given as 0.00126 (0.0011, 0.00142) msec per ng/mL TMR; the “Slope θ2, population mean estimate (% RSE)” value is 0.00126 (7.9) msec per ng/mL TMR. In data set [7], the membrane permeability result is recorded as “good”. For the same compound, the “influence of hepatic impairment on Cmax” value in data set [8] is under 1.72 fold.

Consider `Cc1cc(/C=C/C#N)cc(C)c1Nc1ccnc(Nc2ccc(C#N)cc2)n1` [rilpivirine], for which the “QTc prolongation, one‐sided 95% CI upper bound” value in the data set on QTc interval (supratherapeutic dose 75 mg ref 11) is 15.3 ms; with QTc interval (therapeutic dose 25 mg ref 11), 8.2 ms.
